Data on one molecule can be found in publication PMC3057960 (Cancer research, 2010).

The nature of series [1]: Repeated imaging in immunocompetent mice, immune response. The series is classed as in vivo, mouse. The following applies: up to 6 imaging sessions over 8 months, data not shown.
Series [2] in a line: In vivo stability: urine metabolite analysis by radio HPLC. Conditions: mouse urine collected 1 hour post-injection, 3 mice. In outline:
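Urine was collected 1 hour after tail-vein injection of radiolabelled test compound (66.3-70.6 μCi in 150 μl PBS) from 3 of the healthy biodistribution mice. Samples were diluted to 1 mL with solvent A (99.9% H2O, 0.1% TFA) and analysed by radio HPLC.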

Series [3] can be described thus: Stability in mouse serum by radio HPLC. The series is classed as in vitro ADME. The following applies: tracer in PBS with equal volume of mouse serum, 37°C, 4 hours. The essentials:
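Radiotracer in PBS was mixed with an equal volume of mouse serum and incubated at 37°C. Samples taken at 1 and 4 hours were quenched with one volume of solvent A (99.9% H2O, 0.1% TFA) plus one volume of DMF, centrifuged, passed through a 0.2 micron spin filter and analysed by radio HPLC.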

The nature of series [4]: Ex vivo biodistribution in healthy mice. The following applies: mouse, iv, total radioactivity. The essentials: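 Healthy mice (N=5) were anaesthetised and given 66.3-70.6 μCi (2.45-2.61 MBq) of radiolabelled test compound in 150 μl PBS by tail vein, then euthanised 1 hour post-injection. Organs were removed, weighed and gamma counted, giving %ID/g or %ID/cm3. Soft-tissue density was taken as 1 g/cm3. Lung density was lung weight divided by CT volume from pre-injection CT. Mean ± standard error mean.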

Peptide text beside a SMILES is read from it.

Turning to `CC(C)C[C@@H]1NC(=O)[C@@H]2CSSC[C@@H](C(=O)NCC(N)=O)NC(=O)[C@H](Cc3ccccc3)NC(=O)CNC(=O)[C@H](CC(N)=O)NC(=O)[C@@H]3CCCN3C(=O)CNC(=O)[C@@H]3CSSC[C@H](NC(=O)[C@H]([C@@H](C)O)NC(=O)[C@H](CC(C)C)NC(=O)[C@@H]4CCCN4C(=O)[C@@H]4CCCN4C(=O)[C@H](CC(N)=O)NC(=O)[C@H](CC(=O)O)NC(=O)CNC(=O)[C@H](CCCNC(=N)N)NC(=O)[C@@H]4CCCN4C(=O)[C@H](CCCNC(=N)N)NC(=O)[C@@H]4CCCN4C(=O)[C@@H](NC(=O)CNC(=O)CN4CCN(CC(=O)O)CCN(CC(=O)O)CCN(CC(=O)O)CC4)CSSC[C@H](NC(=O)CNC(=O)[C@H](C)NC1=O)C(=O)N[C@@H](C(C)C)C(=O)N3)C(=O)N[C@@H](CO)C(=O)N[C@@H](CCC(N)=O)C(=O)N[C@@H](CC(=O)O)C(=O)N[C@@H](CO)C(=O)N[C@@H](CC(=O)O)C(=O)N2` [^64Cu-DOTA-knottin 2.5F, metal not drawn] (HELM PEPTIDE1{[O=C(O)CN1CCN(CC(=O)O)CCN(CC(=O)[*:2])CCN(CC(=O)O)CC1].G.C.P.R.P.R.G.D.N.P.P.L.T.C.S.Q.D.S.D.C.L.A.G.C.V.C.G.P.N.G.F.C.G.[am]}$PEPTIDE1,PEPTIDE1,3:R3-25:R3|PEPTIDE1,PEPTIDE1,15:R3-27:R3|PEPTIDE1,PEPTIDE1,21:R3-33:R3$$$V2.0; N-terminus and C-terminus assumed), the “Acute immune response on repeated imaging” value in series [1] was “without the observation of an acute immune response”. Besides, in series [2], the “Stability in vivo, excretion in urine” value is reported as “mainly excreted intact”. Further, the Serum stability entry in series [3] is reported as “highly stable”. Moreover, the tissue uptake per volume at 1 h in series [4] (kidneys) is 11.4 ± 1.45 %ID/mL; in series [4] (stomach, intestine, spleen, liver), 1.28 to 2.53 %ID/mL.
